The results in this text go back to ChEMBL document CHEMBL1136992, “Further studies at neuropeptide s position 5: discovery of novel neuropeptide S receptor antagonists” (J Med Chem, 2009).

Activity calls are given as the source filed them. The calls are words filed in the database; no cut-off is given here. Square brackets hold non-standard residues; d marks the D form. Peptide text beside a SMILES is read from it. * marks the point of attachment. d(tBuAla) = CC(C)(C)C[C@@H](N)C(=O)O; d(aThr) = C[C@@H](O)[C@@H](N)C(=O)O; dCha = N[C@H](CC1CCCCC1)C(=O)O; dChg = N[C@@H](C(=O)O)C1CCCCC1; dPen = CC(C)(S)[C@@H](N)C(=O)O; dPhg = N[C@@H](C(=O)O)c1ccccc1; dNva = CCC[C@@H](N)C(=O)O; tBu = CC(C)(C)*

The first assay concerns the target T1, Neuropeptide S receptor (Homo sapiens) (UniProt Q6W5P4).
T1 sequence (whole entry): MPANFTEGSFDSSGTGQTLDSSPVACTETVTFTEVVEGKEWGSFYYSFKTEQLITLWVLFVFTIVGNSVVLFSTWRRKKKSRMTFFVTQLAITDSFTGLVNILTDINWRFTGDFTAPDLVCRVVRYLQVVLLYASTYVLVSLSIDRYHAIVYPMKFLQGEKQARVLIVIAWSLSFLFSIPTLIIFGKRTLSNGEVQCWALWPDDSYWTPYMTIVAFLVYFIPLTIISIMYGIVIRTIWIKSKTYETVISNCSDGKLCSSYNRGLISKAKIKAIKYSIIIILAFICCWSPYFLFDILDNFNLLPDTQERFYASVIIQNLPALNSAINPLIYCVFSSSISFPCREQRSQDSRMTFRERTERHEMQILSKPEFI
To be noted: HEK293.
`O=C(NCc1ccc(F)cc1)N1CCN2C(=O)OC(c3ccccc3)(c3ccccc3)C2C1` (stereo not given) had a pKb of 7.5.

For the next assay, the target named is T2, Neuropeptide S receptor (Mus musculus) (UniProt Q8BZP8).
T2 sequence (whole entry): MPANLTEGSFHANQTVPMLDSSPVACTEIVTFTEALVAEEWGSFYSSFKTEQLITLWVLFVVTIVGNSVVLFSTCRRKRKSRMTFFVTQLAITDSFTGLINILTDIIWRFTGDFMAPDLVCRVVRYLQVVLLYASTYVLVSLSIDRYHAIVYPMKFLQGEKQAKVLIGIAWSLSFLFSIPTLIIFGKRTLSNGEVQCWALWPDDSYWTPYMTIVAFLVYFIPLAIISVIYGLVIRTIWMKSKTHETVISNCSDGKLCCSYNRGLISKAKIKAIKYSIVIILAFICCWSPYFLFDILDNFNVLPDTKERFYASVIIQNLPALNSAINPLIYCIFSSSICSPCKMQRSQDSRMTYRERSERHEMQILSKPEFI
The assay is described as follows: Agonist activity at mouse NPSR expressed in HEK293 cells up to 10 uM by calcium mobilization assay. The format is functional, cell-based.
Conditions: not given
An outline of the steps: (§1)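 HEK293 cells stably expressing mouse NPSR; intracellular calcium mobilization measured after peptide addition, concentration-response curves giving pEC50 and Emax as % over basal. Mean of at least four separate experiments performed in duplicate.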
As for `CC[C@H](C)C(NC(=O)[C@H](CC(N)=O)NC(=O)[C@H](CCCNC(=N)N)NC(=O)[C@H](Cc1ccccc1)NC(=O)[C@@H](N)CO)C(=O)N[C@H](C(=O)NCC(=O)N[C@H](C(=O)NCC(=O)N[C@@H](CCSC)C(=O)N[C@@H](CCCCN)C(=O)N[C@@H](CCCCN)C(=O)N[C@H](C(=O)N[C@@H](CO)C(=O)N[C@@H](Cc1ccccc1)C(=O)N[C@@H](CCC(N)=O)C(=O)N[C@@H](CCCNC(=N)N)C(=O)N[C@@H](C)C(=O)N[C@@H](CCCCN)C(=O)O)[C@@H](C)O)[C@@H](C)O)C(C)C` (single isomer, unassigned), the Emax entry was “inactive”.
For `CSCC[C@H](NC(=O)CNC(=O)[C@@H](NC(=O)CNC(=O)[C@@H](NC(=O)[C@H](NC(=O)[C@H](CC(N)=O)NC(=O)[C@H](CCCNC(=N)N)NC(=O)[C@H](Cc1ccccc1)NC(=O)[C@@H](N)CO)C(C)(C)S)C(C)C)[C@@H](C)O)C(=O)N[C@@H](CCCCN)C(=O)N[C@@H](CCCCN)C(=O)N[C@H](C(=O)N[C@@H](CO)C(=O)N[C@@H](Cc1ccccc1)C(=O)N[C@@H](CCC(N)=O)C(=O)N[C@@H](CCCNC(=N)N)C(=O)N[C@@H](C)C(=O)N[C@@H](CCCCN)C(=O)O)[C@@H](C)O` (H-SFRN[dPen]VGTGMKKTSFQRAK-OH), the Emax result is “inactive”.
On the same count and under the same terms, next, `CC[C@@H](C)[C@@H](NC(=O)[C@H](CC(N)=O)NC(=O)[C@H](CCCNC(=N)N)NC(=O)[C@H](Cc1ccccc1)NC(=O)[C@@H](N)CO)C(=O)N[C@H](C(=O)NCC(=O)N[C@H](C(=O)NCC(=O)N[C@@H](CCSC)C(=O)N[C@@H](CCCCN)C(=O)N[C@@H](CCCCN)C(=O)N[C@H](C(=O)N[C@@H](CO)C(=O)N[C@@H](Cc1ccccc1)C(=O)N[C@@H](CCC(N)=O)C(=O)N[C@@H](CCCNC(=N)N)C(=O)N[C@@H](C)C(=O)N[C@@H](CCCCN)C(=O)O)[C@@H](C)O)[C@@H](C)O)C(C)C` (H-SFRN[dI]VGTGMKKTSFQRAK-OH): “inactive”; `CSCC[C@H](NC(=O)CNC(=O)[C@@H](NC(=O)CNC(=O)[C@@H](NC(=O)[C@H](NC(=O)[C@H](CC(N)=O)NC(=O)[C@H](CCCNC(=N)N)NC(=O)[C@H](Cc1ccccc1)NC(=O)[C@@H](N)CO)C(C)C)C(C)C)[C@@H](C)O)C(=O)N[C@@H](CCCCN)C(=O)N[C@@H](CCCCN)C(=O)N[C@H](C(=O)N[C@@H](CO)C(=O)N[C@@H](Cc1ccccc1)C(=O)N[C@@H](CCC(N)=O)C(=O)N[C@@H](CCCNC(=N)N)C(=O)N[C@@H](C)C(=O)N[C@@H](CCCCN)C(=O)N[C@@H](CO)C(=O)O)[C@@H](C)O` (H-SFRN[dV]VGTGMKKTSFQRAKS-OH): “inactive”.
`CSCC[C@H](NC(=O)CNC(=O)[C@@H](NC(=O)CNC(=O)[C@@H](NC(=O)[C@@H](CC1CCCCC1)NC(=O)[C@H](CC(N)=O)NC(=O)[C@H](CCCNC(=N)N)NC(=O)[C@H](Cc1ccccc1)NC(=O)[C@@H](N)CO)C(C)C)[C@@H](C)O)C(=O)N[C@@H](CCCCN)C(=O)N[C@@H](CCCCN)C(=O)N[C@H](C(=O)N[C@@H](CO)C(=O)N[C@@H](Cc1ccccc1)C(=O)N[C@@H](CCC(N)=O)C(=O)N[C@@H](CCCNC(=N)N)C(=O)N[C@@H](C)C(=O)N[C@@H](CCCCN)C(=O)O)[C@@H](C)O` (H-SFRN[dCha]VGTGMKKTSFQRAK-OH): the Emax result is “inactive”.
Consider `CSCC[C@H](NC(=O)CNC(=O)[C@@H](NC(=O)CNC(=O)[C@@H](NC(=O)[C@H](NC(=O)[C@H](CC(N)=O)NC(=O)[C@H](CCCNC(=N)N)NC(=O)[C@H](Cc1ccccc1)NC(=O)[C@@H](N)CO)[C@@H](C)O)C(C)C)[C@@H](C)O)C(=O)N[C@@H](CCCCN)C(=O)N[C@@H](CCCCN)C(=O)N[C@H](C(=O)N[C@@H](CO)C(=O)N[C@@H](Cc1ccccc1)C(=O)N[C@@H](CCC(N)=O)C(=O)N[C@@H](CCCNC(=N)N)C(=O)N[C@@H](C)C(=O)N[C@@H](CCCCN)C(=O)O)[C@@H](C)O` (H-SFRN[d(aThr)]VGTGMKKTSFQRAK-OH), for which the Emax entry is “inactive”.
For the molecule `CSCC[C@H](NC(=O)CNC(=O)[C@@H](NC(=O)CNC(=O)[C@@H](NC(=O)[C@H](NC(=O)[C@H](CC(N)=O)NC(=O)[C@H](CCCNC(=N)N)NC(=O)[C@H](Cc1ccccc1)NC(=O)[C@@H](N)CO)C1CCCCC1)C(C)C)[C@@H](C)O)C(=O)N[C@@H](CCCCN)C(=O)N[C@@H](CCCCN)C(=O)N[C@H](C(=O)N[C@@H](CO)C(=O)N[C@@H](Cc1ccccc1)C(=O)N[C@@H](CCC(N)=O)C(=O)N[C@@H](CCCNC(=N)N)C(=O)N[C@@H](C)C(=O)N[C@@H](CCCCN)C(=O)O)[C@@H](C)O` (H-SFRN[dChg]VGTGMKKTSFQRAK-OH), the Emax entry was “inactive”.

In another assay the target is T2, Neuropeptide S receptor (Mus musculus). The assay is described as follows: Antagonist activity at mouse NPSR expressed in HEK293 cells assessed as inhibition of NPS-induced response. The format is functional, cell-based.
Conditions: not given
An outline of the steps:
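HEK293 cells stably expressing mouse NPSR, calcium mobilization. Inhibition response curves to test peptides against 30 nM NPS, run at 37 °C with three up-and-down mixing cycles right after antagonist injection to aid diffusion. Mean of at least four separate experiments performed in duplicate.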
Consider `CSCC[C@H](NC(=O)CNC(=O)[C@@H](NC(=O)CNC(=O)[C@@H](NC(=O)[C@@H](CSC(C)(C)C)NC(=O)[C@H](CC(N)=O)NC(=O)[C@H](CCCNC(=N)N)NC(=O)[C@H](Cc1ccccc1)NC(=O)[C@@H](N)CO)C(C)C)[C@@H](C)O)C(=O)N[C@@H](CCCCN)C(=O)N[C@@H](CCCCN)C(=O)N[C@H](C(=O)N[C@@H](CO)C(=O)N[C@@H](Cc1ccccc1)C(=O)N[C@@H](CCC(N)=O)C(=O)N[C@@H](CCCNC(=N)N)C(=O)N[C@@H](C)C(=O)N[C@@H](CCCCN)C(=O)N[C@@H](CO)C(=O)O)[C@@H](C)O` (H-SFRN[dC](tBu)VGTGMKKTSFQRAKS-OH), for which the pKb was 6.5.
Turning to `CSCC[C@H](NC(=O)CNC(=O)[C@@H](NC(=O)CNC(=O)[C@@H](NC(=O)[C@H](NC(=O)[C@H](CC(N)=O)NC(=O)[C@H](CCCNC(=N)N)NC(=O)[C@H](Cc1ccccc1)NC(=O)[C@@H](N)CO)C(C)C)C(C)C)[C@@H](C)O)C(=O)N[C@@H](CCCCN)C(=O)N[C@@H](CCCCN)C(=O)N[C@H](C(=O)N[C@@H](CO)C(=O)N[C@@H](Cc1ccccc1)C(=O)N[C@@H](CCC(N)=O)C(=O)N[C@@H](CCCNC(=N)N)C(=O)N[C@@H](C)C(=O)N[C@@H](CCCCN)C(=O)N[C@@H](CO)C(=O)O)[C@@H](C)O` (H-SFRN[dV]VGTGMKKTSFQRAKS-OH), the pKb amounted to 6.54.

The target in the next assay is T3, Neuropeptide S receptor (Mus musculus, UniProt Q8BZP8).
T3 sequence (Q8BZP8 whole entry): T2 sequence (whole entry)
Briefly: Agonist activity at mouse NPSR expressed in HEK293 cells by calcium mobilization assay.
Conditions: not given
The format is functional, cell-based. The gist of the method: as §1
For `CCC[C@@H](NC(=O)[C@H](CC(N)=O)NC(=O)[C@H](CCCN=C(N)N)NC(=O)[C@H](Cc1ccccc1)NC(=O)[C@@H](N)CO)C(=O)N[C@H](C(=O)NCC(=O)N[C@H](C(=O)NCC(=O)N[C@@H](CCSC)C(=O)N[C@@H](CCCCN)C(=O)N[C@@H](CCCCN)C(=O)N[C@H](C(=O)N[C@@H](CO)C(=O)N[C@@H](Cc1ccccc1)C(=O)N[C@@H](CCC(N)=O)C(=O)N[C@@H](CCCN=C(N)N)C(=O)N[C@@H](C)C(=O)N[C@@H](CCCCN)C(=O)O)[C@@H](C)O)[C@@H](C)O)C(C)C` (H-SFRN[dNva]VGTGMKKTSFQRAK-OH), the EC50 is 2690 nM.
`CSCC[C@H](NC(=O)CNC(=O)[C@@H](NC(=O)CNC(=O)[C@@H](NC(=O)[C@@H](CC(C)(C)C)NC(=O)[C@H](CC(N)=O)NC(=O)[C@H](CCCN=C(N)N)NC(=O)[C@H](Cc1ccccc1)NC(=O)[C@@H](N)CO)C(C)C)[C@@H](C)O)C(=O)N[C@@H](CCCCN)C(=O)N[C@@H](CCCCN)C(=O)N[C@H](C(=O)N[C@@H](CO)C(=O)N[C@@H](Cc1ccccc1)C(=O)N[C@@H](CCC(N)=O)C(=O)N[C@@H](CCCN=C(N)N)C(=O)N[C@@H](C)C(=O)N[C@@H](CCCCN)C(=O)O)[C@@H](C)O` (H-SFRN[d(tBuAla)]VGTGMKKTSFQRAK-OH): the 50% effective concentration (EC50) was 1660 nM.
Turning to “H-SFRNGVGTGMKKTSFQRAKS-OH [NEUROPEPTIDE S]”, the EC50 was 4.79 nM.
With `CSCC[C@H](NC(=O)CNC(=O)[C@@H](NC(=O)CNC(=O)[C@@H](NC(=O)[C@H](NC(=O)[C@H](CC(N)=O)NC(=O)[C@H](CCCNC(=N)N)NC(=O)[C@H](Cc1ccccc1)NC(=O)[C@@H](N)CO)[C@H](C)O)C(C)C)[C@@H](C)O)C(=O)N[C@@H](CCCCN)C(=O)N[C@@H](CCCCN)C(=O)N[C@H](C(=O)N[C@@H](CO)C(=O)N[C@@H](Cc1ccccc1)C(=O)N[C@@H](CCC(N)=O)C(=O)N[C@@H](CCCNC(=N)N)C(=O)N[C@@H](C)C(=O)N[C@@H](CCCCN)C(=O)O)[C@@H](C)O` (H-SFRN[dT]VGTGMKKTSFQRAK-OH), the EC50 was 794 nM.
Still for that read-out and setting: the result for `CSCC[C@H](NC(=O)CNC(=O)[C@@H](NC(=O)CNC(=O)[C@@H](NC(=O)[C@H](NC(=O)[C@H](CC(N)=O)NC(=O)[C@H](CCCN=C(N)N)NC(=O)[C@H](Cc1ccccc1)NC(=O)[C@@H](N)CO)c1ccccc1)C(C)C)[C@@H](C)O)C(=O)N[C@@H](CCCCN)C(=O)N[C@@H](CCCCN)C(=O)N[C@H](C(=O)N[C@@H](CO)C(=O)N[C@@H](Cc1ccccc1)C(=O)N[C@@H](CCC(N)=O)C(=O)N[C@@H](CCCN=C(N)N)C(=O)N[C@@H](C)C(=O)N[C@@H](CCCCN)C(=O)O)[C@@H](C)O` (H-SFRN[dPhg]VGTGMKKTSFQRAK-OH) reads 661 nM.
